Bioassay records as filed in PubChem.
Hits are enriched below; roughly 0.83% of the tested compounds scored in any of these assays.
ABCB1 block = inhibitors of human ABCB1 transporter, ABCG2 counter-screen. CCRF-Adr cells, JC-1 efflux, flow cytometry. P08183. inhibition, % at 6.6 µM. 190,000 tested, 0.067% active; in the data active = inhibition above about 40%;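 note: 0% = vehicle and 100% = reference inhibitor; higher value means more JC-1 retained so stronger ABCB1 efflux block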
RGS7-Gao reg = human RGS7-Galphao interaction regulation. P09471. Multiplexed bead flow cytometry, RGS7-Galphao binding; actives lie on both sides. binding response (% of control), % at 10 µM. 220,000 tested, 0.35% active. AID 1439; in the data active = binding response below about 49% or above about 150%;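 note: fluorescent Galphao held in activated GDP-AlF4 state binding bead-coupled RGS7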
RGS16-Gao = RGS16-Galphao interaction regulator (human); O15492+P09471; bead-based flow cytometry RGS16-Galphao binding, fluorescence; actives lie on both sides; binding response (% of control), % at 10 µM; 220,000 tested, 0.38% active;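 note: Galphao activated by GDP with aluminum fluoride before binding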
RGS8-Gao = regulators of human RGS8-Galphao interaction. P09471. multiplexed bead flow cytometry, RGS8-Galphao binding; actives lie on both sides. AID 1423. response (percent of control binding), % at 10 µM. 220,000 tested, 0.34% active; in the data active = response below about 60% or above about 140%; inactive = in between;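 note: Galphao activated as the GDP aluminium fluoride complex binding bead-coupled RGS8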
RGS4-Gao reg = modulates binding of RGS4 to human Galphao; P09471; Multiplexed bead flow cytometry; actives lie on both sides; binding response (% of control), % at 10 µM; 220,000 tested, 0.33% active; AID 1415; in the data active = binding response below about 49% or above about 150%; inactive = in between;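 note: fluorescent Galphao activated with aluminum fluoride binding bead-coupled RGS4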
ABCG2 block = blocks JC-1 efflux by human ABCG2 transporter; IgMXP3 cells, flow cytometry; inhibition, % at 6.6 µM; 190,000 tested, 0.1% active;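 active = inhibition above 80%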;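 note: 0% = DMSO and 100% = nicardipine control wells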
Target sequence (Q9UNQ0 whole entry, looked up): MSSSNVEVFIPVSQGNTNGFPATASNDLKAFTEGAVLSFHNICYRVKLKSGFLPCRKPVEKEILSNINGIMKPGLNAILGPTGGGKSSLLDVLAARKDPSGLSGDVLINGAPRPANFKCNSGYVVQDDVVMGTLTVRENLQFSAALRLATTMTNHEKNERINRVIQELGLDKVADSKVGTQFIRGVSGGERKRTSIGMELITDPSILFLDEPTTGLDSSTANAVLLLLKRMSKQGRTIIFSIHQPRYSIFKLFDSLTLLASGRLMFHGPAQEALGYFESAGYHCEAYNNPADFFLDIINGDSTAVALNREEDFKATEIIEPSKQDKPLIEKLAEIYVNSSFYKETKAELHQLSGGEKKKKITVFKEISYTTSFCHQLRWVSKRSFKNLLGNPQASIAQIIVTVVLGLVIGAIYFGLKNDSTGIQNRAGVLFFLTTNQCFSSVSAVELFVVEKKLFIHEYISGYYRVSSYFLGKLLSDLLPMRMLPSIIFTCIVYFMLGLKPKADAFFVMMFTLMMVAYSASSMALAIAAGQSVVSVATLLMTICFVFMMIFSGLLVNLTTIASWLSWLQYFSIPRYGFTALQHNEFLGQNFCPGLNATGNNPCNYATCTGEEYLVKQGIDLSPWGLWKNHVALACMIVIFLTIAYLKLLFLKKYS
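Test system: IgMXP3 (ABCG2) plus far-red-tagged CCRF-Adr (ABCB1) cells. Reagent: JC-1 dye as substrate. Timing: 10 min exposure at 25 °C with rotation, no wash. Measured by: flow cytometric JC-1 green MFI at 530 nm. Read-out: percent efflux inhibition, scaled nicardipine 100% to DMSO 0%. Control set: nicardipine and DMSO wells.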
RGS4-Gao HTS = regulators of human RGS4-Galphao interaction; shares compounds with RGS16-Gao; multiplexed bead flow cytometry, RGS–Galpha-o binding; RGS4–Galpha-o binding response, % at 10 µM; 1,600 tested, 99% active; AID 1504;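 note: fluorescently labeled Galpha-o bound to GDP with aluminium fluoride binding biotinylated RGS beads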
Biotin-avidin = counter-screen: compounds disrupting biotin binding to avidin beads | shares compounds with RGS16-Gao | streptavidin beads, fluorescein-biotin binding, flow cytometry | inhibition, % at 10 µM | 1,700 tested, under 10 active;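 active = inhibition above 50%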;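 note: median green fluorescence of gated singlet beads compared with DMSO control wells; 0% = DMSO wells and 100% = complete loss of bead fluorescence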
RGS8-Gao single = confirmation of regulators of human RGS8-Galphao interaction | shares compounds with RGS16-Gao | AID 1836 | binding response (% of control), % at 10 µM | 1,700 tested, 3% active | bead-based flow cytometry RGS8-Galphao binding, fluorescence; actives lie on both sides; in the data active = binding response below about 72% or above about 130%; inactive = in between;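 note: Galphao activated as GDP AlF4 complex before binding bead RGS8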
RGS7-Gao confirm = RGS7-Galphao interaction regulation, single point confirmation. response (percent of control binding), % at 10 µM. 1,700 tested, 7.8% active. shares compounds with RGS16-Gao. bead-based flow cytometry RGS7-Galphao binding; actives lie on both sides; in the data active = response below about 75% or above about 130%; inactive = in between;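 note: fluorescent Galphao activated with GDP and aluminum fluoride binding bead-coupled RGS7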
RGS16-Gao single = confirmation of regulators of human RGS16-Galphao interaction; shares compounds with RGS16-Gao; bead-based flow cytometry, RGS16-Galphao binding; actives lie on both sides; response (% of control binding), % at 10 µM; 1,700 tested, 4% active; AID 1838; in the data active = response below about 74% or above about 130%; inactive = in between;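 note: Galphao activated as the GDP aluminium fluoride complex binding bead-coupled RGS16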
RGS4-Gao confirm = confirmation of regulators of human RGS4-Galphao interaction. RGS4-Galphao binding, multiplexed bead flow cytometry; actives lie on both sides. 1,700 tested, 4% active. shares compounds with RGS16-Gao. AID 1840. binding response (% of control), % at 10 µM; in the data active = binding response below about 74% or above about 130%; inactive = in between
RGS19-Gao single = RGS19-Galphao interaction regulation, single point confirmation. 1,700 tested, 5% active. bead-based flow cytometry RGS19-Galphao binding; actives lie on both sides. response (percent of control binding), % at 10 µM. shares compounds with RGS16-Gao. AID 1841; in the data active = response below about 50% or above about 160%; inactive = in between;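 note: 100% = no compound control and 0% = blank background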
Starred values were filed as active, the others as inactive; [ ] = dose if it differs, or a comment. Unless noted, the rule behind the calls is not given here.

`O=C(Nc1nc2c(s1)C(=O)CCC2)c1ccccc1` gave ABCB1 block 0.1, RGS7-Gao reg 99.5, RGS16-Gao 103.6, RGS8-Gao 99.6, RGS4-Gao reg 103.1 and ABCG2 block 2.1.
O=C(CNC(=O)c1cccs1)N/N=C/c1c[nH]c2ccccc12 was read as ABCB1 block -0.7, RGS7-Gao reg 2.4*, RGS16-Gao -4.2*, RGS8-Gao 6.0*, RGS4-Gao reg 2.8*, ABCG2 block -1.1, Biotin-avidin 0.4, RGS8-Gao single 105.4, RGS7-Gao confirm 100.0, RGS16-Gao single 108.6, RGS4-Gao confirm 102.6 and RGS19-Gao single 94.4.
For COC(=O)[C@@H]1CC[C@H](C)[C@@H](c2ccc(C)cc2)N1C(=O)c1ccc(/C=N/O[C@@H](C)CN2CCCCc3nc(C)c(C)cc32)cc1 the results were ABCB1 block 12.3, RGS7-Gao reg 97.7, RGS16-Gao 92.3, RGS8-Gao 98.1, RGS4-Gao reg 99.0 and ABCG2 block -0.1.
`Cc1c(Br)c([N+](=O)[O-])nn1CC(=O)N(C)Cc1ccccc1` gave ABCB1 block -0.2, RGS7-Gao reg 99.9, RGS16-Gao 108.0, RGS8-Gao 103.5, RGS4-Gao reg 102.3 and ABCG2 block 0.5.
For Cc1nnc(Nc2ccc3c(c2)ncn3C)c2ccccc12 the results were ABCB1 block -3.0, RGS7-Gao reg 113.6, RGS16-Gao 219.7, RGS8-Gao 146.5*[activator], RGS4-Gao reg 114.9, ABCG2 block 4.0, RGS4-Gao HTS 114.9*, Biotin-avidin 1.2, RGS8-Gao single 108.1, RGS7-Gao confirm 107.2, RGS16-Gao single 106.1, RGS4-Gao confirm 104.1 and RGS19-Gao single 107.0.
Screening c1ccc(COc2ccc(CNCc3cccnc3)cc2)cc1 returned ABCB1 block 1.0, RGS7-Gao reg 104.5, RGS16-Gao 97.7, RGS8-Gao 104.9, RGS4-Gao reg 102.5 and ABCG2 block 2.7.
For COC(=O)c1ccc(C(=O)OC)c(NC(=O)CSc2ccccn2)c1 the results were ABCB1 block 0.5, RGS7-Gao reg 157.3*[activator], RGS16-Gao 100.7, RGS8-Gao 100.0, RGS4-Gao reg 107.3, ABCG2 block 8.7, RGS4-Gao HTS 107.3*, Biotin-avidin 0.6, RGS8-Gao single 98.2, RGS7-Gao confirm 100.8, RGS16-Gao single 99.8, RGS4-Gao confirm 100.0 and RGS19-Gao single 108.5.
`O=C(CN1C(=O)CC(c2ccccc2)=Nc2ccccc21)NCc1ccccc1` gave ABCB1 block 0.9, RGS7-Gao reg 103.2, RGS16-Gao 111.0, RGS8-Gao 104.7, RGS4-Gao reg 101.3 and ABCG2 block 2.0.
